Calls of active or inactive are those of the source. The calls are words filed in the database; no cut-off is given here.
What was measured:
A549 (human) = test: Cytotoxicity against human A549 cells assessed as decrease in cell growth by WST-1 assay; settings: time 2-48 hrs
A549 = test: Cytotoxicity against human A549 cells assessed as inhibition of cell growth incubated for 48 hrs by WST-1 assay; format: functional, cell-based; settings: A549, 48 h
[1] = target: Phospholipase D2 (Homo sapiens) (UniProt O14939); test: Inhibition of PLD2 (unknown origin) overexpressed in human A549 cells; format: cell-based
Procedure, shortened: (§1)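 A549 cells transfected with wild-type PLD1, PLD1 mutants (L425A, F614A, F789A) or PLD2, then compound-treated. PLD activity measured as [3H]phosphatidylbutanol formed in the presence of 1-butanol after [3H]myristic acid labeling, expressed as % of total lipid cpm. At least three independent experiments.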

[2] = target: T1, Phospholipase D1 (Mus musculus) (UniProt Q9Z280); test: In vivo inhibition of PLD1 in male C57BL/6 mouse allografted with mouse Lewis lung carcinoma cell line assessed as increase in CD80+ pro-inflammatory M1 macrophage population at 10 mg/kg, po by immunofluorescence analysis; format: functional, organism-based
T1 sequence (whole entry): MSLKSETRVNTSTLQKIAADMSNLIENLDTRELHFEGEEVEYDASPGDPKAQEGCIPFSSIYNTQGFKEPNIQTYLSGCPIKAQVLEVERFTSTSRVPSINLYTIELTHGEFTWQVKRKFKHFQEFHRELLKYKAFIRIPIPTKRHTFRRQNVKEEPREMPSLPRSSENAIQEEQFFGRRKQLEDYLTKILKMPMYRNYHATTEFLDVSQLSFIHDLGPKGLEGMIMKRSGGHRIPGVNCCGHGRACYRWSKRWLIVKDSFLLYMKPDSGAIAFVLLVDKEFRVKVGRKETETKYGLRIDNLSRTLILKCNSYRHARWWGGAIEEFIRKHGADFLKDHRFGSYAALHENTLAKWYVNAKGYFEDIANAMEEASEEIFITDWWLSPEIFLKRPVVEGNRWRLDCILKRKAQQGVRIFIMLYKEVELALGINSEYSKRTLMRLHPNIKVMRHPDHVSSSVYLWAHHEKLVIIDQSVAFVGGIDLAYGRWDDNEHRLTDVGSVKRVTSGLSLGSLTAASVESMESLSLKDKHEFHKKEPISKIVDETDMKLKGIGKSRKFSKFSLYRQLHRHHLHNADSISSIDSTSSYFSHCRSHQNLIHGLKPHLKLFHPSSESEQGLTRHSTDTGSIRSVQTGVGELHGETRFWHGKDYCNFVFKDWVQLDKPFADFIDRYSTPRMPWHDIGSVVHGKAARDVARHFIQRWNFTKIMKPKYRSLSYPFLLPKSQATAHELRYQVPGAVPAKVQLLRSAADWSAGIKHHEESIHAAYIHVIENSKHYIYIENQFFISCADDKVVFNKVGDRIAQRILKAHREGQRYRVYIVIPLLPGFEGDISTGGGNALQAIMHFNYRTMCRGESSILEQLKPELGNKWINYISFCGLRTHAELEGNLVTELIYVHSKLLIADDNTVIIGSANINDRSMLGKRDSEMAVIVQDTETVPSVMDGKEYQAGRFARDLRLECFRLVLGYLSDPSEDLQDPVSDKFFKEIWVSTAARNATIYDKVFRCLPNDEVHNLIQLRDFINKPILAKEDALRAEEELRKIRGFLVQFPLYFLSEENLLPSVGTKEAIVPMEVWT
Procedure, shortened: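 Same LLC syngeneic C57BL/6 model, 10 mg/kg PO every other day for 3 weeks. Tumor tissues were stained by immunofluorescence for CD80+ and CD163+ cells, CD8+ T cells, and CD4+/IL-17+ and Treg populations. Nuclei were counterstained with 1 μM Hoechst 33342 and imaged by confocal microscopy.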

[3] = target: Tubulin beta (Homo sapiens) (UniProt P68371+Q9H4B7+Q13509+P04350+Q3ZCM7+P07437+Q13885+Q9BVA1+Q9BUF5+A6NNZ2); test: Binding affinity to beta-tubulin in human A549 cells assessed as protection against pronase E-mediated proteolysis at 2 to 20 uM incubated for 1 hr by DARTS assay; format: cell-based; settings: dose 2-20 µM
Procedure, shortened: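 A549 lysates made in buffer with protease and phosphatase inhibitors. Lysates were incubated with compound for 1 h at room temperature, then digested with Pronase for 10 min at RT. Digestion was quenched in SDS loading buffer by boiling 5 min. PLD1 and β-tubulin were detected by immunoblot.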

HCC44 = test: Cytotoxicity against human HCC44 cells assessed as inhibition of cell growth incubated for 48 hrs by WST-1 assay; format: functional, cell-based; settings: HCC44, 48 h
Procedure, shortened: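 WST-1 viability assay. Cells seeded at 5 × 10^3 per well and incubated 24 h at 37 °C, then exposed to drug for 48 h. Absorbance read at 450 nm, in triplicate. IC50 taken as the concentration giving 50% growth inhibition versus control.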

[4] = target: T2, Phospholipase D1 (Homo sapiens) (UniProt Q13393); test: Inhibition of PLD1 (unknown origin) overexpressed in human A549 cells; format: cell-based
T2 sequence (whole entry): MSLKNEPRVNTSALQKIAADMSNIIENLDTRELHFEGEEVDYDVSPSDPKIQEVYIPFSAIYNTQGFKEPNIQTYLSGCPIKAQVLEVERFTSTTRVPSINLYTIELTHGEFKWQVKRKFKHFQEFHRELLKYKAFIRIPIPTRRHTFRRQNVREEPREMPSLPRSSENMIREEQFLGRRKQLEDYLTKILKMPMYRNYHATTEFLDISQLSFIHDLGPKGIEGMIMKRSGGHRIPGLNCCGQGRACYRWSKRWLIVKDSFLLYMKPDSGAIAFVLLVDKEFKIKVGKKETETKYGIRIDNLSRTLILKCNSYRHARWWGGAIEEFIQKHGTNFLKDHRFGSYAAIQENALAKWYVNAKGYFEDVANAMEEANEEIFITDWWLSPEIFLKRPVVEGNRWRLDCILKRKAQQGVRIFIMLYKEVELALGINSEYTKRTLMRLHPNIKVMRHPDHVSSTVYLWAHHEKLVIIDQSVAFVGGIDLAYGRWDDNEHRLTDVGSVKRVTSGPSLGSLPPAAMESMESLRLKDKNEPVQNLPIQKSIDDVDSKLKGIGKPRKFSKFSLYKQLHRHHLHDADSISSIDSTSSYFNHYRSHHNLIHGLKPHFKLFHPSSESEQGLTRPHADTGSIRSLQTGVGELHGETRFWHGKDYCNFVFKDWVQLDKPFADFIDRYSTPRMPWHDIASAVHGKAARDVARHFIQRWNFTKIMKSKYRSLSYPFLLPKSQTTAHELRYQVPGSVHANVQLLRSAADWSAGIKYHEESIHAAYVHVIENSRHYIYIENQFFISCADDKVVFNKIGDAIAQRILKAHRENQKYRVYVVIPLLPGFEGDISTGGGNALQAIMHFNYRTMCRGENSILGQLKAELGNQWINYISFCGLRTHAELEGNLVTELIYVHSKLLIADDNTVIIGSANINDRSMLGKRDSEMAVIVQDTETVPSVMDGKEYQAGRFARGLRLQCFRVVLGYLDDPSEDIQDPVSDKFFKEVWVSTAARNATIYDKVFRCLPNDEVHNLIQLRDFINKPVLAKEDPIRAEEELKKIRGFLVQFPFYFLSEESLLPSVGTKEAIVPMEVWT
Procedure, shortened: as §1

Sequence of Phospholipase D2 (Homo sapiens) (O14939 whole entry): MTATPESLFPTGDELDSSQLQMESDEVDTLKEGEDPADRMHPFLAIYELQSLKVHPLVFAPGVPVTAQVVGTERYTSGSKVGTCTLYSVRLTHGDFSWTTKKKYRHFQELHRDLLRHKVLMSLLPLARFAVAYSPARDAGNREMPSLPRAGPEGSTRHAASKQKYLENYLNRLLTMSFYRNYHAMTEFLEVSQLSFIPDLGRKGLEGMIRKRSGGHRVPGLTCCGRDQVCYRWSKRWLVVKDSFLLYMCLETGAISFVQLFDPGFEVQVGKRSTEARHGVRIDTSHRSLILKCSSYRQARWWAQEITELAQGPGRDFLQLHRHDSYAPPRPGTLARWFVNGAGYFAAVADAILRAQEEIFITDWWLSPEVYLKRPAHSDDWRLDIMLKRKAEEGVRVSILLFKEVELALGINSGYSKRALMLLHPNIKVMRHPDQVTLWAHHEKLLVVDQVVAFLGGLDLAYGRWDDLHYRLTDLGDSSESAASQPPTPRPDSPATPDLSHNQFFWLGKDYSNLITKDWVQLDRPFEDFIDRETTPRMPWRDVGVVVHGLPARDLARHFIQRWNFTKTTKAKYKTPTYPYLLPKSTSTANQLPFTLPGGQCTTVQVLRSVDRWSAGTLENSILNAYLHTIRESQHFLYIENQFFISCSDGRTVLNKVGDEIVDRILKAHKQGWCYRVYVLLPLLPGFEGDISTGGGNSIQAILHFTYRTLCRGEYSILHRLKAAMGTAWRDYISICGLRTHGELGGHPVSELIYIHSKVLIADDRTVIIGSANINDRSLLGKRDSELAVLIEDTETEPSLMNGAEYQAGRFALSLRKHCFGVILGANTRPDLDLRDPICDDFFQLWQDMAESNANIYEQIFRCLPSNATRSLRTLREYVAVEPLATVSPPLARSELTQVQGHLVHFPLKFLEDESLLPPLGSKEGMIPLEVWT

For `O=C(CCc1c[nH]c2ccccc12)Nc1cc(C(F)(F)F)cc(C(F)(F)F)c1`, the Activity (A549 (human)) was “Time-dependent-effect”, the IC50 (A549) was 18 µM and the inhibition [1] was “inactive”. For the same compound, the inhibition [2] was “Active”, the Activity [3] was “inactive” and the IC50 (HCC44) was 22.3 µM. The inhibition [4] was “Active”.

Source: ChEMBL document CHEMBL6134796, “Development and Evaluation of Indole-Based Phospholipase D Inhibitors for Lung Cancer Immunotherapy” (J Med Chem, 2025)
